# Source: ChEMBL document CHEMBL1933063, “Investigation of chalcones and benzochalcones as inhibitors of breast cancer resistance protein” (Bioorg Med Chem, 2012)
# Key:
# [1] = molecular target: ATP-dependent translocase ABCB1 (Homo sapiens, UniProt P08183); assay: Inhibition of MDR1 in human A2780adr cells assessed as calcein AM accumulation at 10 uM by fluorimetry; format: cell-based; settings: a2780 adr
# How it was run: (§1)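 Calcein AM accumulation in A2780adr (P-gp) or 2008 MRP1 cells. Cells washed in Krebs-HEPES buffer, about 30,000 per well, preincubated 30 min with compound at 10 µM final. Calcein AM then added. Fluorescence (ex 485, em 520 nm) read every 60 s up to 90 min at 37 °C. Expressed as percent of vehicle control; n = 3.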
# [2] = molecular target: Multidrug resistance-associated protein 1 (Homo sapiens, UniProt P33527); assay: Inhibition of MRP1 overexpressed in human 2008 MRP1 cells assessed as calcein AM accumulation at 10 uM by fluorimetry; format: cell-based; settings: human, 2008, 10 µM; how it was run: as §1
# Multidrug resistance-associated protein 1, sequence (P33527 whole entry): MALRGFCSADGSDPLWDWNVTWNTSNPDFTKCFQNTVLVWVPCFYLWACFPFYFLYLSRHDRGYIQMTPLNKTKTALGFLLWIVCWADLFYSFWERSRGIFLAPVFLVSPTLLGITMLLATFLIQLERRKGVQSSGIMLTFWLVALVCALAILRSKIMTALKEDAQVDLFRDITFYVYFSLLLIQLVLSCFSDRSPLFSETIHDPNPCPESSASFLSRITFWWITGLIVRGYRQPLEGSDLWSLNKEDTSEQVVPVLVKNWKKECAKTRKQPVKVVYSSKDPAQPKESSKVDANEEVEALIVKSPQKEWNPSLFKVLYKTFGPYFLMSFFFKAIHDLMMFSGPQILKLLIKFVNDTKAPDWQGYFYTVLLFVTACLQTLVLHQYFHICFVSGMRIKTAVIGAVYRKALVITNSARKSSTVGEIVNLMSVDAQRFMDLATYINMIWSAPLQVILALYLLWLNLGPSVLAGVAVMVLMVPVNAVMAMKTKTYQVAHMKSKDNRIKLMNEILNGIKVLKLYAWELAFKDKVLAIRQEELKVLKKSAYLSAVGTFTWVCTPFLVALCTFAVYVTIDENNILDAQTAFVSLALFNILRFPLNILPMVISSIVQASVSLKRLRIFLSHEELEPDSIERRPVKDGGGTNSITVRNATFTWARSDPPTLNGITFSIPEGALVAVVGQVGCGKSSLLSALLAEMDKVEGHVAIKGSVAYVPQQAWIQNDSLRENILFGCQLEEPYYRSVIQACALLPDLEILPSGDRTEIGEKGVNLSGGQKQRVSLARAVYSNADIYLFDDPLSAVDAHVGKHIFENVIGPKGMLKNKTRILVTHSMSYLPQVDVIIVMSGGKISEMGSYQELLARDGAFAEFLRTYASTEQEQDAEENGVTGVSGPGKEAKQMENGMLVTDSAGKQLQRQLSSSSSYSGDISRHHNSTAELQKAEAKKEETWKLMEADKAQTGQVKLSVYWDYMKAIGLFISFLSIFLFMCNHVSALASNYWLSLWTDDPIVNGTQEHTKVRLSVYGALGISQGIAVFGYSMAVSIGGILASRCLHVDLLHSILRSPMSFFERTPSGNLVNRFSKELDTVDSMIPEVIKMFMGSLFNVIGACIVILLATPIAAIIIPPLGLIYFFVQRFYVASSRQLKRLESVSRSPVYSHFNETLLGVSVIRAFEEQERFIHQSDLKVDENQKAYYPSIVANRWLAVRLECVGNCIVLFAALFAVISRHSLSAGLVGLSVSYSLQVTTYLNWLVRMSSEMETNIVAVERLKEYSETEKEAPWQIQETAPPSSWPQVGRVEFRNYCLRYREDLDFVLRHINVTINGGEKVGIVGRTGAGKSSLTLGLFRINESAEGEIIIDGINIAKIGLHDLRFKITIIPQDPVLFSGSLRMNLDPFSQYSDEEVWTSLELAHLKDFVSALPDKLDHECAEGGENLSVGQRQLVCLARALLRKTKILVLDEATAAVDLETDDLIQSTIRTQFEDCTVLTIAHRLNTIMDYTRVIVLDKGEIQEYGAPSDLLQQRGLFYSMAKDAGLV
# [3] = molecular target: T1, Broad substrate specificity ATP-binding cassette transporter ABCG2 (Homo sapiens, UniProt Q9UNQ0); assay: Inhibition of BCRP in human MCF7/MX cells assessed as Hoechst 33342 accumulation preincubated for 30 mins by Fluorometry; format: cell-based
# T1 sequence (Q9UNQ0 whole entry): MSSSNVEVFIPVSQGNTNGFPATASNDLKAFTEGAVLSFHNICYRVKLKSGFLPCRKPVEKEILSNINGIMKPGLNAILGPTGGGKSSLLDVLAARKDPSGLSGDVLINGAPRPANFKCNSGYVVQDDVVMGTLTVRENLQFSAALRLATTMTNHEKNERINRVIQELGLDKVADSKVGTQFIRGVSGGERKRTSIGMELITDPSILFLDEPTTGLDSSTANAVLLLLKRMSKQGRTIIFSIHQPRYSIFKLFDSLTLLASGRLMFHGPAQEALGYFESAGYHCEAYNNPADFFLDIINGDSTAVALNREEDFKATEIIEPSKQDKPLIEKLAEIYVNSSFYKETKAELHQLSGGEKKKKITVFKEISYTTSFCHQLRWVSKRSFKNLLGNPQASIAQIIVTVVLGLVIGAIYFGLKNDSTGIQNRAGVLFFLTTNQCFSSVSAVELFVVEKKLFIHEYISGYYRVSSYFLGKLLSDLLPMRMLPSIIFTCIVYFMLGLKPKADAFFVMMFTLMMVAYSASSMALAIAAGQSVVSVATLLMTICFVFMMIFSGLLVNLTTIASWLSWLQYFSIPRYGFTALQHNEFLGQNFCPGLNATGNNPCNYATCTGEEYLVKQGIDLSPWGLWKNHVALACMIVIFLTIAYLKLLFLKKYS
# How it was run: (§2)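 Cells washed three times in Krebs-HEPES buffer, about 20,000 per well, preincubated with test compound at varied concentrations for 30 min at 37 °C, 5% CO2. Hoechst 33342 then added (final 1 µM). Fluorescence (ex 355, em 460 nm) read every 60 s up to 120 min at 37 °C. KHB background subtracted, 100–109 min mean plotted, four-parameter logistic fit; ≥3 independent experiments.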
# [4] = molecular target: T1, Broad substrate specificity ATP-binding cassette transporter ABCG2; assay: Inhibition of human BCRP expressed in MDCK2 cells assessed as Hoechst 33342 accumulation preincubated for 30 mins by fluorimetry; format: cell-based, MDCK-II; how it was run: as §2
# MDCK-II = assay: Potentiation of SN-38 anticancer activity against MDCK2 cells expressing human BCRP after 72 hrs by MTT assay; format: functional, cell-based; settings: Canis lupus familiaris
# How it was run: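 Cells seeded (1250/well MDCK, 10,000/well MCF-7) and left 6 h at 37 °C, 5% CO2. Mitoxantrone or SN-38 dose range added with or without three concentrations of modulator, then 72 h incubation. MTT added for 1 h, cells lysed in DMSO, absorbance read at 544 nm minus 710 nm. EC50 derived; parental cells as controls; three independent experiments.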
# ATP-dependent translocase ABCB1, sequence (P08183 whole entry): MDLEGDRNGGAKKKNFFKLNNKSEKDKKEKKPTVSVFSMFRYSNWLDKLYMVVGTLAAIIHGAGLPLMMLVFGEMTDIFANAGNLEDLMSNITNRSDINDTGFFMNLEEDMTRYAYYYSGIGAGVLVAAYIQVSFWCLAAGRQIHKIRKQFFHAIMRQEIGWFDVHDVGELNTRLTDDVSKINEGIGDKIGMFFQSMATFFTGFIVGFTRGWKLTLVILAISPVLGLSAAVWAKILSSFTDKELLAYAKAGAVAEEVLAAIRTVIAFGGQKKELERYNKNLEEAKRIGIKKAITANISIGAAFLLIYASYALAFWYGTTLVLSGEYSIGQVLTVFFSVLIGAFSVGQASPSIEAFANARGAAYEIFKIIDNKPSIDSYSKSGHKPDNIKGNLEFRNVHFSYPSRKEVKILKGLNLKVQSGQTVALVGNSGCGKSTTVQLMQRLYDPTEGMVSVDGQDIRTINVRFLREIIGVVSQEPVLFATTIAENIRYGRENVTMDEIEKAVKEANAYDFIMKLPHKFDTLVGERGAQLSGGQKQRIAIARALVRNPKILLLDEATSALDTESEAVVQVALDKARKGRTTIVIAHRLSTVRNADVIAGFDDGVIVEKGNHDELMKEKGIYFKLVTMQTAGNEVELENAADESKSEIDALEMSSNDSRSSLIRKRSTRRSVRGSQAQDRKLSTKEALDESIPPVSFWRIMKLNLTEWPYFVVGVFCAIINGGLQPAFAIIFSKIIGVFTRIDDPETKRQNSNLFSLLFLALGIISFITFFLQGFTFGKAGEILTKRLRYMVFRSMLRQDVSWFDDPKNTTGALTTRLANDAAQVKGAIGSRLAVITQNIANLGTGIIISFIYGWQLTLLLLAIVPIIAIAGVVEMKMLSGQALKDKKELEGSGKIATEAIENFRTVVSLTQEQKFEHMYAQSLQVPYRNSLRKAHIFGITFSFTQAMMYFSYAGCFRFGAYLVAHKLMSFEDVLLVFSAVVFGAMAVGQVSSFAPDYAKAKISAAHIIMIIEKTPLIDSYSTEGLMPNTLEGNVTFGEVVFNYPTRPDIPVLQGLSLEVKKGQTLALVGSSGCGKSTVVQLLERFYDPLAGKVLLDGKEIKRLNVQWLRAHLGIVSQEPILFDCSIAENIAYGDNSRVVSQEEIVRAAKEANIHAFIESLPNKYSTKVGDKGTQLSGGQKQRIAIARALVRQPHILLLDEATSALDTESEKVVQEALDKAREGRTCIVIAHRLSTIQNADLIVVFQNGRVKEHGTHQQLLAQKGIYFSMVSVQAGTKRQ
Structure (SMILES),inhibition (INH) [1],inhibition (INH) [2],IC50 ([3]; read-out: IC50) [µM],IC50 ([4]; read-out: IC50) [µM],IC50 ([3]; mcf7/mx),IC50 ([4]; mdck-ii),Activity (MDCK-II)
COc1cccc(/C=C/C(=O)c2ccc(OC)cc2O)c1,Active,Not Active,3.15,1.47,–,–,–
O=C(/C=C/c1ccccc1Cl)c1ccc(O)cc1O,Active,Not Active,3.21,3.28,–,–,–
COc1ccc(/C=C/C(=O)c2c(O)ccc3ccccc23)cc1,Active,Not Active,3.81,2.89,–,–,–
O=C(/C=C/c1ccccc1)c1c(O)ccc2ccccc12,Active,Not Active,2.77,2.58,–,–,–
COc1cc(OO)ccc1C(=O)/C=C/c1ccc(Cl)c(Cl)c1,Active,Not Active,–,–,Not Active,Not Active,–
COc1cccc(/C=C/C(=O)c2ccc3ccccc3c2O)c1,Active,Not Active,11.9,5.68,–,–,–
"O=C(/C=C/c1ccccc1)c1ccc(O)cc1O [2',4'-DIHYDROXYCHALCONE]",Active,Not Active,–,–,Not Active,Not Active,–
COc1cccc(/C=C/C(=O)c2ccc(O)cc2O)c1,Active,Not Active,2.8,1.94,–,–,–
O=C(/C=C/c1ccccc1)c1ccccc1O [2'-HYDROXYCHALCONE],Active,Not Active,–,–,Not Active,Not Active,–
COc1cc(O)c(C(=O)/C=C/c2ccccc2Cl)c(OC)c1,Active,Not Active,5.27,2.82,–,–,–
O=C(/C=C/c1ccc(Cl)c(Cl)c1)c1ccc2ccccc2c1O,Active,Not Active,26.1,22.4,–,–,–
O=C(/C=C/c1ccc(Cl)c(Cl)c1)c1c(O)ccc2ccccc12,Active,Not Active,8.78,7.26,–,–,–
COc1ccc(C(=O)/C=C/c2ccc(Cl)c(Cl)c2)c(O)c1,Active,Not Active,–,–,Not Active,Not Active,–
COc1ccc(/C=C/C(=O)c2ccc3ccccc3c2O)cc1,Active,Not Active,16.9,9.83,–,–,–
O=C(/C=C/c1ccccc1Cl)c1c(O)ccc2ccccc12,Active,Not Active,5.21,5.58,–,–,–
COc1ccc(C(=O)/C=C/c2ccccc2Cl)c(O)c1,Active,Not Active,6.85,3.32,–,–,–
O=C(/C=C/c1ccccc1)c1ccc2ccccc2c1O,Active,Not Active,24.3,9.23,–,–,–
O=C(/C=C/c1ccccc1Cl)c1ccc2ccccc2c1O,Active,Not Active,–,–,Not Active,Not Active,–
COc1ccc(C(=O)/C=C/c2ccccc2)c(O)c1,Active,Not Active,31,30.9,–,–,–
O=C(/C=C/c1ccccc1Cl)c1ccccc1,Active,Not Active,–,–,Not Active,Not Active,–
COc1cccc(/C=C/C(=O)c2c(O)ccc3ccccc23)c1,Active,Not Active,1.93,1.93,–,–,–

# Continued, in another order:
inhibition (INH) [1],inhibition (INH) [2],IC50 ([3]; read-out: IC50) [µM],IC50 ([4]; read-out: IC50) [µM],IC50 ([3]; mcf7/mx),IC50 ([4]; mdck-ii),Structure (SMILES),Activity (MDCK-II)
Active,Not Active,3.09,1.13,–,–,COc1ccc(C(=O)/C=C/c2ccc(Cl)cc2)c(OC)c1,–
Active,Not Active,1.84,0.72,–,–,COc1ccc(/C=C/C(=O)c2c(O)ccc3ccccc23)cc1OC,Dose-dependent effect
Active,Not Active,13.5,10.7,–,–,COc1ccc(C(=O)/C=C/c2ccc(Cl)cc2)c(O)c1,–
Active,Not Active,5.83,3,–,–,COc1ccc(/C=C/C(=O)c2c(O)cc(OC)cc2OC)cc1 [FLAVOKAWAIN A],–
Active,Not Active,4.2,2.2,–,–,COc1ccc(/C=C/C(=O)c2ccc(OC)cc2O)cc1,–
Active,Not Active,2.2,1.03,–,–,COc1ccc(C(=O)/C=C/c2ccc(OC)c(OC)c2)c(OC)c1,–
Active,Not Active,3.13,2.63,–,–,COc1ccc(C(=O)/C=C/c2ccccc2Cl)c(OC)c1,–
Active,Not Active,11,7.8,–,–,COc1ccc(C(=O)/C=C/c2ccccc2Cl)cc1OC,–
Active,Not Active,2.19,1.16,–,–,COc1ccc(/C=C/C(=O)c2ccc(OC)c(OC)c2)cc1,–
Active,Not Active,6.07,6.37,–,–,O=C(/C=C/c1ccc(Cl)cc1)c1ccc(O)cc1O,–
Active,Not Active,2.17,1.06,–,–,COc1ccc(C(=O)/C=C/c2ccc(OC)c(OC)c2)c(O)c1,–
Active,Not Active,–,–,Not Active,Not Active,O=C(/C=C/c1ccc(Cl)cc1)c1ccc2ccccc2c1O,–
Active,Not Active,0.93,0.85,–,–,COc1ccc(/C=C/C(=O)c2ccc(O)cc2O)cc1OC,–
Active,Not Active,5.07,4.97,–,–,COc1ccc(/C=C/C(=O)c2ccccc2O)cc1OC,–
Active,Not Active,–,–,Not Active,Not Active,O=C(/C=C/c1ccc(Cl)cc1)c1c(O)ccc2ccccc12,–
Active,Not Active,2.72,1.73,–,–,COc1ccc(C(=O)/C=C/c2ccc(Cl)cc2)cc1OC,–
Active,Not Active,–,–,Not Active,Not Active,COc1ccc(/C=C/C(=O)c2ccccc2O)cc1,–
Active,Not Active,3.28,3.8,–,–,COc1ccc(/C=C/C(=O)c2ccc(OC)c(OC)c2)cc1OC,–
Active,Not Active,–,–,Not Active,Not Active,COc1ccc(/C=C/C(=O)c2ccccc2)cc1OC,–
Active,Not Active,33.3,12,–,–,COc1ccc(/C=C/C(=O)c2ccc(O)cc2O)cc1,–
Active,Not Active,2.34,1.91,–,–,COc1ccc(/C=C/C(=O)c2ccc(OC)cc2OC)cc1 [METOCHALCONE],–
Active,Not Active,2.5,1.95,–,–,COc1ccc(/C=C/C(=O)c2ccc3ccccc3c2O)cc1OC,–
